Results taken from ChEMBL document CHEMBL1126293, “Substrate specificity of isopenicillin N synthase” (J Med Chem, 1992).

What was measured:
Micrococcus luteus = assay: In vitro antibiotic activity against Micrococcus luteus(ATCC 9341 stain).; type: functional, organism-based
Summary of the method: (§1)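 Peptides at 0.3 mM incubated with purified IPNS in Tris-HCl pH 8.0 containing KCl, MgSO4, FeSO4, ascorbate and DTT, at 25 °C for 2–20 min in quadruplicate, then stopped with ethanol. Samples with and without penicillinase went into wells on M. luteus ATCC 9341 lawns, incubated overnight at 37 °C, and inhibition zones were read. Peptides giving no product were retested for 1 h at 3 mM.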

[1] = molecular target: T1, Isopenicillin N synthase (Penicillium chrysogenum) (UniProt P08703); assay: Anti-micrococcus luteus activity was tested for inhibition of isopenicillin N synthetase.; conditions: Penicillium chrysogenum (Penicillium notatum)
T1 sequence (whole entry): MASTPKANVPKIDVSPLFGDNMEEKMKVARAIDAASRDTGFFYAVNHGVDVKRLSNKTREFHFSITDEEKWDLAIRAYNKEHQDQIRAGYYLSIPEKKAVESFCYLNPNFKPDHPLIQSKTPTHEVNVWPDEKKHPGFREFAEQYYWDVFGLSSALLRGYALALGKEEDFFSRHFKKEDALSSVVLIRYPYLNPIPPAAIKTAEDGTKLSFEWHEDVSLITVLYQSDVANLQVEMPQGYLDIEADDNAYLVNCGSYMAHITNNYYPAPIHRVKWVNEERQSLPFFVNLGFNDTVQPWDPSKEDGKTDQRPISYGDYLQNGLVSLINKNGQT
Summary of the method: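 Peptide added at a known amount to a standard IPNS reaction mixture with ACV as substrate before starting the reaction with enzyme. Applied to peptides not converted to an anti-M. luteus product. Percent inhibition derived from the ratio of reaction rates with and without the peptide.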

[2] = Antibiotic activity against Micrococcus luteus (ATCC 9341 strain); type: functional; summary of the method: as §1

SMILES | Antibiotic activity (Micrococcus luteus) | Activity [1] | Antibiotic activity [2]
CC(C)[C@@H](NC(=O)[C@H](CSSC[C@H](NC(=O)COc1ccccc1)C(=O)N[C@@H](C(=O)O)C(C)C)NC(=O)COc1ccccc1)C(=O)O | Yes |  | 
COCC(COC)[C@H](NC(=O)C(CSSCC(NC(=O)CCC[C@H](N)C(=O)O)C(=O)N[C@H](C(=O)O)C(COC)COC)NC(=O)CCC[C@H](N)C(=O)O)C(=O)O (stereo partly drawn) |  | No activity | No activity
C[S+]([O-])C[C@@H](NC(=O)C(CSSCC(NC(=O)CCC[C@H](N)C(=O)O)C(=O)N[C@H](C[S+](C)[O-])C(=O)O)NC(=O)CCC[C@H](N)C(=O)O)C(=O)O (stereo partly drawn) |  |  | No activity
N[C@@H](CCCC(=O)NC(CSSCC(NC(=O)CCC[C@H](N)C(=O)O)C(=O)NC1(C(=O)O)CCCC1)C(=O)NC1(C(=O)O)CCCC1)C(=O)O (stereo partly drawn) |  | No activity | No activity
C=C(NC(=O)CCC[C@H](N)C(=O)O)C(=O)N[C@H](COCc1ccccc1)C(=O)O |  | No activity | No activity
COCC(COC)[C@@H](NC(=O)C(CSSCC(NC(=O)CCC[C@H](N)C(=O)O)C(=O)N[C@@H](C(=O)O)C(COC)COC)NC(=O)CCC[C@H](N)C(=O)O)C(=O)O (stereo partly drawn) |  | No activity | No activity
CC(NC(=O)CCC[C@H](N)C(=O)O)C(=O)N[C@@H](C(=O)O)C(C)(C)S (stereo partly drawn) |  | No activity | 
CC(C)[C@@H](NC(=O)[C@H](CSSC[C@H](NC(=O)Cc1ccccc1)C(=O)N[C@@H](C(=O)O)C(C)C)NC(=O)Cc1ccccc1)C(=O)O | Yes |  | 
CC(C)[C@@H](NC(=O)[C@H](CSSC[C@H](NC(=O)CCCCC(=O)O)C(=O)N[C@@H](C(=O)O)C(C)C)NC(=O)CCCCC(=O)O)C(=O)O | Yes |  | 
N[C@@H](CCCC(=O)NC(CSSCC(NC(=O)CCC[C@H](N)C(=O)O)C(=O)N[C@H](Cc1cccs1)C(=O)O)C(=O)N[C@H](Cc1cccs1)C(=O)O)C(=O)O (stereo partly drawn) |  |  | No activity
CC(Cl)[C@@H](NC(=O)C(CSSCC(NC(=O)CCC[C@H](N)C(=O)O)C(=O)N[C@@H](C(=O)O)C(C)Cl)NC(=O)CCC[C@H](N)C(=O)O)C(=O)O (stereo partly drawn) |  | No activity | No activity
N[C@@H](CCCC(=O)NC(CSSCC(NC(=O)CCC[C@H](N)C(=O)O)C(=O)N[C@H](CO)C(=O)O)C(=O)N[C@H](CO)C(=O)O)C(=O)O (stereo partly drawn) | Yes |  | 
CC(C)C(NC(=O)C(CS)NC(=O)CCC[C@H](N)C(=O)O)S(=O)(=O)O (stereo partly drawn) |  |  | No activity
CC(C)[C@@H](NC(=O)[C@H](CS)NC(=O)CC[C@H](N)C(=O)O)C(=O)O |  | No activity | No activity
N[C@@H](CCCC(=O)NC(CSSCC(NC(=O)CCC[C@H](N)C(=O)O)C(=O)N[C@H](Cc1ccccc1)C(=O)O)C(=O)N[C@H](Cc1ccccc1)C(=O)O)C(=O)O (stereo partly drawn) |  |  | No activity
CC(C)[C@@H](NC(=O)[C@H](CCS)NC(=O)CCC[C@H](N)C(=O)O)C(=O)O |  |  | No activity
N[C@@H](CCCC(=O)N[C@@H](CSSC[C@H](NC(=O)CCC[C@H](N)C(=O)O)C(=O)N[C@H](COCc1ccccc1)C(=O)O)C(=O)N[C@H](COCc1ccccc1)C(=O)O)C(=O)O |  | No activity | No activity
N[C@@H](CCCC(=O)NC(CSSCC(NC(=O)CCC[C@H](N)C(=O)O)C(=O)N[C@H](CC(=O)O)C(=O)O)C(=O)N[C@H](CC(=O)O)C(=O)O)C(=O)O (stereo partly drawn) |  |  | No activity
NC(=O)C[C@@H](NC(=O)C(CSSCC(NC(=O)CCC[C@H](N)C(=O)O)C(=O)N[C@H](CC(N)=O)C(=O)O)NC(=O)CCC[C@H](N)C(=O)O)C(=O)O (stereo partly drawn) |  |  | No activity

SMILES | Antibiotic activity (Micrococcus luteus) | Activity [1] | Antibiotic activity [2]
N[C@@H](CCCC(=O)NC(CSSCC(NC(=O)CCC[C@H](N)C(=O)O)C(=O)N[C@@H](Cc1cccs1)C(=O)O)C(=O)N[C@@H](Cc1cccs1)C(=O)O)C(=O)O (stereo partly drawn) |  |  | No activity
CC(C)[C@@H](NC(=O)[C@H](CS)NC(=O)Cc1ccccc1CN)C(=O)O | Yes |  | 
CC(C)[C@@H](NC(=O)[C@H](CSSC[C@H](NC(=O)CCc1cccc(O)c1)C(=O)N[C@@H](C(=O)O)C(C)C)NC(=O)CCc1cccc(O)c1)C(=O)O | Yes | No activity | 
C=CC[C@H](NC(=O)CCC[C@H](N)C(=O)O)C(=O)N[C@@H](C(=O)O)C(C)C |  | No activity | No activity
CC(C)[C@H](NC(=O)CCC[C@H](N)C(=O)O)C(=O)N[C@@H](C(=O)O)C(C)C |  |  | No activity
CC(C)[C@@H](NC(=O)[C@H](CS)NC(=O)[C@@H](N)CCC(=O)O)C(=O)O |  | No activity | No activity
N[C@@H](CCCC(=O)NC(CSSCC(NC(=O)CCC[C@H](N)C(=O)O)C(=O)N[C@@H](C(=O)O)C1CCCCC1)C(=O)N[C@@H](C(=O)O)C1CCCCC1)C(=O)O (stereo partly drawn) |  | No activity | No activity
CC(C)[C@@H](NC(=O)[C@H](CSSC[C@H](NC(=O)Cc1cccc(C(=O)O)c1)C(=O)N[C@@H](C(=O)O)C(C)C)NC(=O)Cc1cccc(C(=O)O)c1)C(=O)O | Yes |  | 
CC(C)[C@@H](NC(=O)[C@H](CSSC[C@H](NC(=O)[C@@H]1CCCN1C(=O)CN)C(=O)N[C@@H](C(=O)O)C(C)C)NC(=O)[C@@H]1CCCN1C(=O)CN)C(=O)O |  | No activity | No activity
N[C@@H](CCCC(=O)NC(CSSCC(NC(=O)CCC[C@H](N)C(=O)O)C(=O)N[C@H](CC1CNc2ccccc21)C(=O)O)C(=O)N[C@H](CC1CNc2ccccc21)C(=O)O)C(=O)O (stereo partly drawn) |  |  | No activity
CC(C)[C@@H](NC(=O)[C@H](Cc1c[nH]cn1)NC(=O)CCC[C@H](N)C(=O)O)C(=O)O |  |  | No activity
N[C@@H](CCCC(=O)NC(CSSCC(NC(=O)CCC[C@H](N)C(=O)O)C(=O)N[C@H](COCc1ccccc1)C(=O)O)C(=O)N[C@H](COCc1ccccc1)C(=O)O)C(=O)O (stereo partly drawn) |  | No activity | No activity
CC(C)=C(NC(=O)C(CS)NC(=O)CCC[C@H](N)C(=O)O)C(=O)O (stereo partly drawn) |  |  | No activity
CC(C)[C@@H](NC(=O)[C@H](CSSC[C@H](NC(=O)c1cccc(CC(=O)O)c1)C(=O)N[C@@H](C(=O)O)C(C)C)NC(=O)c1cccc(CC(=O)O)c1)C(=O)O |  | No activity | No activity
CC(C)[C@@H](NC(=O)[C@@H]1CSC(C)(C)N1C(=O)CCC[C@H](N)C(=O)O)C(=O)O |  | No activity | No activity
COC(=O)CCCCC(=O)N[C@@H](CSSC[C@H](NC(=O)CCCCC(=O)OC)C(=O)N[C@@H](C(=O)O)C(C)C)C(=O)N[C@@H](C(=O)O)C(C)C | Yes |  | 
CS(=O)(=O)C[C@@H](NC(=O)C(CSSCC(NC(=O)CCC[C@H](N)C(=O)O)C(=O)N[C@H](CS(C)(=O)=O)C(=O)O)NC(=O)CCC[C@H](N)C(=O)O)C(=O)O (stereo partly drawn) |  |  | No activity
CSC[C@@H](NC(=O)C(CSSCC(NC(=O)CCC[C@H](N)C(=O)O)C(=O)N[C@H](CSC)C(=O)O)NC(=O)CCC[C@H](N)C(=O)O)C(=O)O (stereo partly drawn) |  |  | No activity
N[C@@H](CCCC(=O)NC(CSSCC(NC(=O)CCC[C@H](N)C(=O)O)C(=O)NC(Cc1cccs1)C(=O)O)C(=O)NC(Cc1cccs1)C(=O)O)C(=O)O (stereo partly drawn) |  |  | No activity
